# Data published in ChEMBL document CHEMBL5247591, “Single-digit nanomolar inhibitors lock the aromatase active site via a dualsteric targeting strategy” (Eur J Med Chem, 2022).
# Calls of active or inactive are those of the source. The calls are words filed in the database; no cut-off is given here.
# Tests used:
# MCF7 = assay: Antiproliferative activity against estrogen positive human MCF7 cells assessed as inhibition of cell growth upto 50 uM incubated for 72 hrs by cell counting analysis; assay type: functional, cell-based
# In short: (§1)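 Cells seeded in duplicate (50.000 cells/well for MCF-7 and MDA-MB-231, 90.000 cells/well for MCF-10A). 24 h later exposed 72 h to 50-0.1 μM compound, with or without 1 μM testosterone; medium and treatments replaced at 48 h. Cells harvested with trypsin and counted with a cell counter. Three experiments.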
# Aromatase [1] = molecular target: T1, Aromatase (Homo sapiens, UniProt P11511); assay: Inhibition of recombinant human aromatase preincubated for 10 mins followed by substrate and beta-NADP+ addition and measured for 60 mins by fluorescence based assay
# T1 sequence (P11511 whole entry): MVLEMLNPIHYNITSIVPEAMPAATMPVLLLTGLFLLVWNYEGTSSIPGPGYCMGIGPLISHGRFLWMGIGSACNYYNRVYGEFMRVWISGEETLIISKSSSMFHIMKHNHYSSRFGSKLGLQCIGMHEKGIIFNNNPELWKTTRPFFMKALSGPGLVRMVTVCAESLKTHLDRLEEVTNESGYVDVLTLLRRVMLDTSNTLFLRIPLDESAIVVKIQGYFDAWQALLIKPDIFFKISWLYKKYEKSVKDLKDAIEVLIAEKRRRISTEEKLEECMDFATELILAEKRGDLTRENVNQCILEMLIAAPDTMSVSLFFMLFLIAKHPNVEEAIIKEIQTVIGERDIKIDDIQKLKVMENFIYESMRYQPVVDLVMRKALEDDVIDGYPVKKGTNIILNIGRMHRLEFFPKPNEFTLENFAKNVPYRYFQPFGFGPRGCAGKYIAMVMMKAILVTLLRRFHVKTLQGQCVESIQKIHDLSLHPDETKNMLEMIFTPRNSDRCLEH
# In short: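 Recombinant human aromatase with NADPH-generating system in aromatase assay buffer. Compounds tested at 1000, 100, 10, 1 and 0.1 nM, DMSO final ≤0,25% (v/v). Preincubated 37°C for 10 min, then fluorogenic substrate/β-NADP+ added. Fluorescence read at 488/527 nm for 60 min.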
# MCF-10A = assay: Cytotoxicity against human MCF-10A cells assessed as inhibition of cell growth upto 50 uM incubated for 72 hrs by cell counting analysis; assay type: toxicity, cell-based; in short: as §1
# MDA-MB-231 = assay: Antiproliferative activity against estrogen negative human MDA-MB-231 cells assessed as inhibition of cell growth upto 50 uM incubated for 72 hrs by cell counting analysis; assay type: functional, cell-based; in short: as §1
# Aromatase [2] = molecular target: T1, Aromatase; assay: Inhibition of human placental microsome aromatase using androstenedione as substrate assessed as reduction in 3H2O formation preincubated for 5 mins in presence of NADPH followed by microsomal protein addition and measured after 3 hrs; assay type: microsomes, Placenta
Structure (SMILES),inhibition (MCF7),IC50 (Aromatase [1]),Activity (MCF-10A),inhibition (MDA-MB-231),IC50 (Aromatase [2])
C#CCOc1ccc(C(=O)c2ccc(Cn3ccnc3)cc2)cc1,inactive,210 nM,Non-Toxic,inactive,
CCC#CCOc1ccc(C(=O)c2cccc(Cn3ccnc3)c2)cc1,inactive,9 nM,Non-Toxic,inactive,
CCCOc1ccc(C(=O)c2cccc(Cn3ccnc3)c2)cc1,inactive,2 nM,Non-Toxic,inactive,
C#CCOc1ccc(C(=O)c2cccc(Cn3ccnc3)c2)cc1,inactive,650 nM,Non-Toxic,inactive,
COc1ccc(C(=O)c2ccc(Cn3ccnc3)cc2)cc1,,,,,238 nM
CCCCCOc1ccc(C(=O)c2ccc(Cn3ccnc3)cc2)cc1,inactive,1300 nM,Non-Toxic,inactive,
COc1ccc(C(=O)c2cccc(Cn3ccnc3)c2)cc1,inactive,13 nM,Non-Toxic,inactive,
CCCCCOc1ccc(C(=O)c2cccc(Cn3ccnc3)c2)cc1,inactive,42 nM,Non-Toxic,inactive,
O=C(c1ccc(Cn2ccnc2)cc1)c1ccc(-c2ccccc2)cc1,,,,,2530 nM
CCCOc1ccc(C(=O)c2ccc(Cn3ccnc3)cc2)cc1,inactive,374 nM,Non-Toxic,inactive,
CCC#CCOc1ccc(C(=O)c2ccc(Cn3ccnc3)cc2)cc1,inactive,1420 nM,Non-Toxic,inactive,
O=C(c1ccc(O)cc1)c1cccc(Cn2ccnc2)c1,inactive,13 nM,Non-Toxic,inactive,
O=C(c1ccc(O)cc1)c1ccc(Cn2ccnc2)cc1,,,,,1100 nM
